The text below walks through data of ChEMBL document CHEMBL1138900, “2,5-diketopiperazines as potent, selective, and orally bioavailable oxytocin antagonists. 3. Synthesis, pharmacokinetics, and in vivo potency” (J Med Chem, 2006).

Each structure is given as a SMILES string. In brackets after ≈: the same amount, converted by molar mass.

Data set [1] is described as follows: AUC in dog. The data set is classed as ADME, organism-based, Canis lupus familiaris. Also noted: concentration or dose not given beside the values. The note with it: plasma. The method, boiled down: (§1)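 Dog pharmacokinetics, n = 3; dosed at 0.6 mg/kg in 5% DMSO/95% PEG400. AUC reported as ng·h mL⁻¹ and clearance as mL min⁻¹ kg⁻¹.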
Data set [2] can be described thus: AUC in rat. It is filed as ADME, organism-based. The note with it: plasma. Also noted: concentration or dose not given beside the values. The method, boiled down: (§2)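 Rat pharmacokinetics, n = 4; dosed at 5 mg/kg in 5% DMSO/95% PEG400. AUC in ng·h mL⁻¹, clearance in mL min⁻¹ kg⁻¹, half-life in h.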
Data set [3] addresses T1, Oxytocin receptor (Homo sapiens, UniProt P30559).
T1 sequence (P30559 whole entry): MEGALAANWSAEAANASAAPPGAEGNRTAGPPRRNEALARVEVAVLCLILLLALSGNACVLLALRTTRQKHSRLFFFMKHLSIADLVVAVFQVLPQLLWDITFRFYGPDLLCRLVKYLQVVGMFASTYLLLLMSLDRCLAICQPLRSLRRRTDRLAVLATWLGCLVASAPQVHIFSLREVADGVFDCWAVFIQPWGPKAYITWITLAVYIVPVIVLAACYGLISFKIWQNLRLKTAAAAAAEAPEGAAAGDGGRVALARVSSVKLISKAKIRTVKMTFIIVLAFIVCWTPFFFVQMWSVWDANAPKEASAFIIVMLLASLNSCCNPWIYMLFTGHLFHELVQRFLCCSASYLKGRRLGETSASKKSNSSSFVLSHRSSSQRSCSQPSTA
The experiment in a line: Displacement of [3H]oxytocin from human OTR. (Displacement assays read how much labelled ligand stays bound in the presence of the test substance.)

The subject of data set [4] is Canis familiaris. The experiment in a line: (§3) Oral bioavailability in dog. Conditions: in vivo. The data set is classed as ADME, organism-based, Canis lupus familiaris.
Data set [5] is described as follows: Solubility of the compound. The data set is classed as physicochemical. The method, boiled down: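 Aqueous solubility (mg mL⁻¹) measured by precipitation followed by HPLC.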
Data set [6] can be described thus: Clearance in dog. The data set is classed as ADME, organism-based, Canis lupus familiaris. The note with it: in vivo. The method, boiled down:
as §1

Data set [7] is described as follows: Clearance in rat. It is filed as ADME, organism-based. The note with it: in vivo. The method, boiled down: as §2
Data set [8] in a line: Oral bioavailability in rat. Conditions: in vivo. It is filed as ADME, organism-based.
Data set [9] in a line: Lipophilicity, log D by CHI method. It is filed as physicochemical. The note with it: read-out: Log D. The method, boiled down:
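Lipophilicity determined by an HPLC-based method.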

The target of data set [10] is T1, Oxytocin receptor. The experiment in a line: Antagonist activity against human OTR expressed in CHO cells measured as calcium influx by FLIPR assay. It is filed as functional, cell-based.
Data set [11] in a line: as §3. The data set is classed as ADME, organism-based, Canis lupus familiaris. The note with it: in vivo.
Data set [12] can be described thus: Half life in rat. The data set is classed as ADME, organism-based. Conditions: in vivo. The method, boiled down:
as §2

Data set [13] deals with Cytochrome P450 2C9 (Homo sapiens, UniProt P11712). The experiment in a line: Inhibition of CYP450 2C9 transfected in human microsome. It is filed as ADME. The method, boiled down:
(§4)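 Recombinant human CYP isozymes, with reaction progress followed by fluorogenic substrates; DEF and 7-benzyloxyquinoline used as CYP3A4 substrates. Compounds dissolved at 1.65 mM in DMSO/methanol and serially diluted to give IC50 (μM). A positive control run for each isozyme.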

In data set [14] the target is T2, Cytochrome P450 3A4 (Homo sapiens, UniProt P08684). The experiment in a line: Inhibition of CYP450 3A4 transfected in human microsome using PPR fluorogenic substrate. It is filed as ADME, microsomes.
T2 sequence (P08684 whole entry): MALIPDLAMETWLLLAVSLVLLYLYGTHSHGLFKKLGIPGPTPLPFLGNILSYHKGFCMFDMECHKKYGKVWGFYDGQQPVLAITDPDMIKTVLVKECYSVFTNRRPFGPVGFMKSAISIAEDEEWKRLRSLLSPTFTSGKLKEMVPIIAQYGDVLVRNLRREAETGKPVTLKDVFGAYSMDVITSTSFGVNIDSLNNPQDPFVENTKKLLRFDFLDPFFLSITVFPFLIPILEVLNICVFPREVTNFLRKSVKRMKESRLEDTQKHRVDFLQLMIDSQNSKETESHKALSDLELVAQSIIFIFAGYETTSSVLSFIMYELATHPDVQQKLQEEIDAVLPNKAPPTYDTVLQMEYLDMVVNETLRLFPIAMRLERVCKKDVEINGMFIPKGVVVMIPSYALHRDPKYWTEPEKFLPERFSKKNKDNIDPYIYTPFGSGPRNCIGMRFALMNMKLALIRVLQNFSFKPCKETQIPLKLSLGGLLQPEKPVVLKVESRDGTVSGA
Data set [15] concerns the target T3, Cytochrome P450 1A2 (Homo sapiens, UniProt P05177).
T3 sequence (P05177 whole entry): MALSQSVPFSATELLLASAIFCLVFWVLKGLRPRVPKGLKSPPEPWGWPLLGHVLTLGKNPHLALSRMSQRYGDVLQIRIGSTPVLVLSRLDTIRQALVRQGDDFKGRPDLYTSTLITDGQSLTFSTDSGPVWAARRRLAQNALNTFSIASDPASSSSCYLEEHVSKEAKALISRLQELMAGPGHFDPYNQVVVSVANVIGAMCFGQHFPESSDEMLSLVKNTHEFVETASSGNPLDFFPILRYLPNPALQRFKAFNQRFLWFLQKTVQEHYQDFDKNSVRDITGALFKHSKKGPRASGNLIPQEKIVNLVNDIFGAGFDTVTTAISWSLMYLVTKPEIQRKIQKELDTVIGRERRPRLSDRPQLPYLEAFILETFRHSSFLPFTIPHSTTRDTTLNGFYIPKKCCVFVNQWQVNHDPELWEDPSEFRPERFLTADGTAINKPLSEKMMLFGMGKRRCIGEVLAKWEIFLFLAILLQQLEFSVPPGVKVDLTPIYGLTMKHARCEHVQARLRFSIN
The experiment in a line: Inhibition of CYP450 1A2 transfected in human microsome. The data set is classed as ADME. The method, boiled down: as §4

The nature of data set [16]: Volume of distribution in dog. Conditions: in vivo, read-out: Vdss. The data set is classed as ADME, organism-based, Canis lupus familiaris.
The nature of data set [17]: Volume of distribution in rat. It is filed as ADME, organism-based. Conditions: in vivo, read-out: Vdss.
In data set [18] the target is T4, Oxytocin receptor (Rattus norvegicus, UniProt P70536).
T4 sequence (P70536 whole entry): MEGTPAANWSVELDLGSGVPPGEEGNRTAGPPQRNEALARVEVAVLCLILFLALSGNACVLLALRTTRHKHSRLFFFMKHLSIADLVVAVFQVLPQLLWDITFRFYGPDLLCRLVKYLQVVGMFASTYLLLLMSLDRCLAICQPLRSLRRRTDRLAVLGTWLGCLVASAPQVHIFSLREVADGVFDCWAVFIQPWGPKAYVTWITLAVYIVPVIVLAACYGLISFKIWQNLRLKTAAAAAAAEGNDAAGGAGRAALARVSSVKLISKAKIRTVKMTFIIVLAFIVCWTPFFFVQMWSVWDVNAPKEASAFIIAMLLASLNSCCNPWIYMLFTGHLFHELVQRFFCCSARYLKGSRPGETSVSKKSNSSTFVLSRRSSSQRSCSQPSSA
The experiment in a line: Displacement of [3H]oxytocin from rat OTR.

In data set [19] the target is T5, Vasopressin V1b receptor (Homo sapiens, UniProt P47901).
T5 sequence (P47901 whole entry): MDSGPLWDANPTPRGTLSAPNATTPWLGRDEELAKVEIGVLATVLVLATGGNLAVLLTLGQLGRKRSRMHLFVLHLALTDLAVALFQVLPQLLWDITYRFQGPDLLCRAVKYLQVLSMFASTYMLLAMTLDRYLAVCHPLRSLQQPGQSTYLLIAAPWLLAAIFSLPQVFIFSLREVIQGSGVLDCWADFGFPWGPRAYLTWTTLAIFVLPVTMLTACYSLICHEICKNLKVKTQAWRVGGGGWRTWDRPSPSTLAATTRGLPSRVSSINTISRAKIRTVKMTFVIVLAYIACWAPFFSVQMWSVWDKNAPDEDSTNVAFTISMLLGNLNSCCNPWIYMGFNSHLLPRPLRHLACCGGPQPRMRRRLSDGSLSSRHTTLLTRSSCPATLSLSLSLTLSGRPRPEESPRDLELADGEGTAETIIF
The experiment in a line: Displacement of vasopressin from human V1bR.

Data set [20] concerns the target Vasopressin V2 receptor (Homo sapiens, UniProt P30518). The experiment in a line: Displacement of vasopressin from human V2R.
The target in data set [21] is Cytochrome P450 2C19 (Homo sapiens, UniProt P33261). The experiment in a line: Inhibition of CYP450 2C19 transfected in human microsome. It is filed as ADME. The method, boiled down: as §4
Cytochrome P450 2C19, sequence (P33261 whole entry): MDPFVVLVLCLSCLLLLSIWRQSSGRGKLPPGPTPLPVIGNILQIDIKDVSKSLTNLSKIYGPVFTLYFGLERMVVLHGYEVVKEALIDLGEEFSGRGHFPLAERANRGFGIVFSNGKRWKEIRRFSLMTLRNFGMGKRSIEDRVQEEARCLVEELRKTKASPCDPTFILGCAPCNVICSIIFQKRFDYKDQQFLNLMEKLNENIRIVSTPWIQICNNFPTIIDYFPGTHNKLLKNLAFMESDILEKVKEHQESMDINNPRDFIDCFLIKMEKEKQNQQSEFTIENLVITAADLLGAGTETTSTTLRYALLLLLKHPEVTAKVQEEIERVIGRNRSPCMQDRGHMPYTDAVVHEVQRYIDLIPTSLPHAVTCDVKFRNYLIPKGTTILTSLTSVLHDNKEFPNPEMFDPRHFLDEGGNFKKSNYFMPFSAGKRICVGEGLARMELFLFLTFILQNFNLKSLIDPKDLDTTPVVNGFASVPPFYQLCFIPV
Data set [22] relates to Rattus norvegicus. The experiment in a line: Reduction in oxytocin-induced uterine contraction in iv dosed anaesthetized rat. It is filed as functional, organism-based. The method, boiled down: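 Anaesthetized rats; uterine contractions elicited by iv oxytocin at a standard dose of 0.3 ug/kg. Test compound then given iv in rising doses (0.1, 0.3, 1 mg/kg) and the fall in contractility recorded. Plasma IC50 taken as the plasma concentration giving 50% inhibition of the response to the standard oxytocin dose.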

In data set [23] the target is T2, Cytochrome P450 3A4. The experiment in a line: Inhibition of CYP450 3A4 transfected in human microsome using DEF fluorogenic substrate. The data set is classed as ADME, microsomes. The method, boiled down: as §4
The target of data set [24] is Vasopressin V1a receptor (Homo sapiens, UniProt P37288). The experiment in a line: Displacement of vasopressin from human V1aR.
Vasopressin V1a receptor, sequence (P37288 whole entry): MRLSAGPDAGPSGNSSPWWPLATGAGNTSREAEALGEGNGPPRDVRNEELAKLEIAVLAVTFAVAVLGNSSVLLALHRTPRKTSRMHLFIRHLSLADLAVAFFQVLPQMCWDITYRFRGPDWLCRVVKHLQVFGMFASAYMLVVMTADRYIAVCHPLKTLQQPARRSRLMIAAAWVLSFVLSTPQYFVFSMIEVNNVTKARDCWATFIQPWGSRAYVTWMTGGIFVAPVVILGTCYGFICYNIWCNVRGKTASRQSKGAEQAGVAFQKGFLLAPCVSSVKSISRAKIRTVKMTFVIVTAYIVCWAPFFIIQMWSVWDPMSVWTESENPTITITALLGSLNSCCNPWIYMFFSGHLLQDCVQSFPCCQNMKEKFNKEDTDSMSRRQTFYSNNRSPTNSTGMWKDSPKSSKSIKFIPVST
For data set [25], the target named is Cytochrome P450 2D6 (Homo sapiens, UniProt P10635). The experiment in a line: Inhibition of CYP450 2D6 transfected in human microsome using DEF fluorogenic substrate. It is filed as ADME, microsomes. The method, boiled down: as §4
Cytochrome P450 2D6, sequence (P10635 whole entry): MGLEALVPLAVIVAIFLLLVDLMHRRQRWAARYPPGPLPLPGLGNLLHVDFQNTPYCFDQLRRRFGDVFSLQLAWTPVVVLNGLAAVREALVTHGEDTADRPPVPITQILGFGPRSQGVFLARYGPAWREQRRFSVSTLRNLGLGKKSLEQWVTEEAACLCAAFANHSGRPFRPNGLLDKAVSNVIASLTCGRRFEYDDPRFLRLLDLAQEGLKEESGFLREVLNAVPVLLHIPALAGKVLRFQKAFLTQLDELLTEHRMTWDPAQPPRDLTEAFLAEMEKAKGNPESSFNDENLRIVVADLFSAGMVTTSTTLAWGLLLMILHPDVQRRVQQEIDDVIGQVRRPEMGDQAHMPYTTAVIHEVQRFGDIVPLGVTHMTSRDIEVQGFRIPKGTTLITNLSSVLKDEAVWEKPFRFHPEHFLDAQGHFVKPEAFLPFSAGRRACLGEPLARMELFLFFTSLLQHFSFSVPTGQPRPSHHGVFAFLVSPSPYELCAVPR
Data set [26] is described as follows: Half life in dog. It is filed as ADME, organism-based, Canis lupus familiaris. Conditions: in vivo.
Data set [27] deals with T1, Oxytocin receptor. The experiment in a line: […] activity at human OTR expressed in CHO cells assessed as inhibition of oxytocin-induced calcium mobilization by FLIPR assay. The data set is classed as functional, cell-based. A general note: Calcium assays in cells follow changes in intracellular calcium, usually with a dye or a luminescent sensor.

Vasopressin V2 receptor, sequence (P30518 whole entry): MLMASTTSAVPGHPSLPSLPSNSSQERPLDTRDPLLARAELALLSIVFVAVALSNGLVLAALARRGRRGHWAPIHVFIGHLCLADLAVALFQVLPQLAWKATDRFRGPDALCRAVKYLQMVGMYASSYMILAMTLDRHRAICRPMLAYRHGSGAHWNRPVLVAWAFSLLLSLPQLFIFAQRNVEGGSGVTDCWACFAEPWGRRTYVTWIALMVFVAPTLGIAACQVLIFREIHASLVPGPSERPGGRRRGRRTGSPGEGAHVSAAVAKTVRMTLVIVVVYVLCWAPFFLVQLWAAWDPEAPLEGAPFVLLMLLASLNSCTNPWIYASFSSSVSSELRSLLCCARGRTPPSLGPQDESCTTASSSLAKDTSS
Cytochrome P450 2C9, sequence (P11712 whole entry): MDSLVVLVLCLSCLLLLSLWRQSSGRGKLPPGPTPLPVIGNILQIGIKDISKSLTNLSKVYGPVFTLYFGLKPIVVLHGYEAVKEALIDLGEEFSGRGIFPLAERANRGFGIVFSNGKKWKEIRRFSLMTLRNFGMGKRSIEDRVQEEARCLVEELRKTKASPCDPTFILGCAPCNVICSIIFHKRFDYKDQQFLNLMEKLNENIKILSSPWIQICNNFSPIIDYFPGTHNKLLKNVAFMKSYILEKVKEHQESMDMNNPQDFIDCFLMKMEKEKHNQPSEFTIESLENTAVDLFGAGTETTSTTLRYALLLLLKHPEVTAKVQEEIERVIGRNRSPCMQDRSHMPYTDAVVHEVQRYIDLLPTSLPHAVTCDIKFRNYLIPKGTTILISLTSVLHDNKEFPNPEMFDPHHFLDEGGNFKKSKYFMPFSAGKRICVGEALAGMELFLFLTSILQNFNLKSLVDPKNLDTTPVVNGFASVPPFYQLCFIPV

Usually AUC stands for the area under the concentration-time curve, a measure of exposure. As a reminder, the Ki is the dissociation constant of the complex between target and ligand, obtained from inhibition or displacement. A word on the solubility: it is how much of the substance goes into solution per volume. By clearance is commonly meant the rate of elimination divided by the concentration. The term bioavailability denotes dose-corrected exposure relative to a reference, in per cent. Regarding `CC(C)C[C@@H]1C(=O)N[C@H](C2Cc3ccccc3C2)C(=O)N1[C@@H](C(=O)NC(C)C)c1ccc(F)cc1F`, the values for the AUC in data set [1] and in data set [2] were 174 ng·h/mL and 2880 ng·h/mL, respectively. Moreover, the Ki in data set [3] is 0.00126 µM. The compound also came in with a F in data set [4] of 13%. Further, in data set [5], the solubility is 8 µg/mL (≈ 16.1 µM). Further, the clearance in [6] was 11 mL/min/kg; in data set [7], 36 mL/min/kg. In data set [8], this compound had a bioavailability of 46%. Further, the chromatographic logD in data set [9] was 3.4.

A word on the half-life: it is the time needed for the level to fall by half in the phase considered. What is called IC50 is the concentration that inhibits the measured activity by half. In the case of `CC(C)C[C@@H]1C(=O)N[C@H](C2Cc3ccccc3C2)C(=O)N1[C@@H](C(=O)NC(C)C)c1ccc2occc2c1`, the Ki in [3] was 0.001 µM; in data set [10], 0.00398 µM; in [18] it was 0.0631 µM; in data set [19], more than 6.31 µM; in data set [20] it was 5.01 µM; in [24], more than 6.31 µM. For the same compound, the values for the bioavailability in data set [11] and in [8] were 95% and 68%, respectively. For the same compound, the figures for the clearance in data set [6] and in data set [7] were 6 mL/min/kg and 9 mL/min/kg, respectively. Also, the half-life in data set [12] is 2 h; in data set [26], 2.4 h. Moreover, the half-maximal inhibitory concentration (IC50) in data set [13] is 3.5 µM; in data set [14], 4.3 µM; in data set [15] it was 73 µM; in data set [21], more than 100 µM; in data set [23] it was 2.5 µM; in data set [25], 62 µM. Further, the Vd in data set [16] amounted to 0.9 L/kg; in [17] it was 1.4 L/kg. Moreover, in [22], the Activity turned out to be 5.4 mg/kg.

Consider `CC(C)C[C@@H]1C(=O)N[C@H](C2Cc3ccccc3C2)C(=O)N1[C@@H](C(=O)N(C)C)c1ccc(F)cc1F`, for which, in data set [1], the AUC is 770 ng·h/mL. The Ki is 0.000631 µM in data set [3]; 0.00158 µM in [10]; 0.01 µM in data set [18]; more than 6.31 µM in data set [19]; 0.316 µM in data set [20]; more than 6.31 µM in data set [24]. Also, the IC50 in data set [27] is 0.0037 µM; in data set [13], 49 µM; in data set [14], 62 µM; in data set [15], 64 µM; in data set [21], more than 100 µM; in [22] (Rattus norvegicus), 0.227 µM. Besides, the IC50 in [23] is 89 µM; in [25], more than 100 µM. The bioavailability came out at 51% in data set [11] and 53% in data set [8]. In [5], this compound registered a solubility of 83 µg/mL (≈ 172 µM). Moreover, the results for the clearance in [6] and in data set [7] were 7 mL/min/kg and 15 mL/min/kg, respectively. Besides, the results for the half-life in data set [12] and in data set [26] were 1.1 h and 2.1 h, respectively. For the same compound, the Vd in data set [16] was 1.1 L/kg; in data set [17], 1.2 L/kg. In [22], this compound showed an Activity of 0.22 mg/kg. The chromatographic logD in [9] stood at 3.3.
